High-throughput results: PubChem, several laboratories
SR-BI DiI-HDL act = enhances SR-BI lipid uptake from DiI-HDL; activation, % at 12.5 µM; 0.096% of 320,000 active; CHO ldlA[mSR-BI] cells, DiI-HDL uptake fluorescence, 3 h; 100 = double the neutral-control signal;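 active = mean replicate activation of at least 60% and every replicate at or above 60%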
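system = CHO ldlA[mSR-BI] cells, LDL receptor-null, SR-BI overexpressing | medium = Ham's F12 with 0.5% BSA, HEPES 25 mM, pH 7.4 | probe or stimulus = DiI-HDL 10 µg/mL | compound dosing = single-point compound dose | incubation = compound exposure 3 h, 37 °C | technique = DiI fluorescence, bottom read | read-out = cell-associated DiI fluorescence as measure of HDL uptake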
SR-BI HDL uptake = blocks mouse SR-BI lipid uptake from DiI-HDL | ldlA[mSR-BI] CHO cells, DiI-HDL uptake fluorescence, 3 h | 0.96% of 320,000 active | inhibition, % at 12.5 µM | Q61009;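 active = mean replicate inhibition of at least 70% and a set share of replicates each scoring 70 or more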
Rin1-Abl PPI inh = inhibitors of human Rin1-Abl protein interaction. P00519+Q13671. TR-FRET Rin1/Abl binding, biochemical. inhibition, % at 7.35 µM. 0.4% of 360,000 active; in the data active = inhibition above about 5%, passing the limit was not always enough
GRK2 inh = blocks RNA aptamer binding to human GRK2; P25098; bead flow cytometry, FAM-aptamer displacement from GRK2; inhibition of aptamer binding, % at 10 µM; 0.59% of 330,000 active; AID 488847;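 active = inhibition of aptamer binding above 40%, roughly 3 SD of noise, on plates passing a quality check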;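 note: median bead fluorescence of bound FAM aptamer so fluorescent compounds give negative values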
Target sequence (P25098 whole entry, looked up): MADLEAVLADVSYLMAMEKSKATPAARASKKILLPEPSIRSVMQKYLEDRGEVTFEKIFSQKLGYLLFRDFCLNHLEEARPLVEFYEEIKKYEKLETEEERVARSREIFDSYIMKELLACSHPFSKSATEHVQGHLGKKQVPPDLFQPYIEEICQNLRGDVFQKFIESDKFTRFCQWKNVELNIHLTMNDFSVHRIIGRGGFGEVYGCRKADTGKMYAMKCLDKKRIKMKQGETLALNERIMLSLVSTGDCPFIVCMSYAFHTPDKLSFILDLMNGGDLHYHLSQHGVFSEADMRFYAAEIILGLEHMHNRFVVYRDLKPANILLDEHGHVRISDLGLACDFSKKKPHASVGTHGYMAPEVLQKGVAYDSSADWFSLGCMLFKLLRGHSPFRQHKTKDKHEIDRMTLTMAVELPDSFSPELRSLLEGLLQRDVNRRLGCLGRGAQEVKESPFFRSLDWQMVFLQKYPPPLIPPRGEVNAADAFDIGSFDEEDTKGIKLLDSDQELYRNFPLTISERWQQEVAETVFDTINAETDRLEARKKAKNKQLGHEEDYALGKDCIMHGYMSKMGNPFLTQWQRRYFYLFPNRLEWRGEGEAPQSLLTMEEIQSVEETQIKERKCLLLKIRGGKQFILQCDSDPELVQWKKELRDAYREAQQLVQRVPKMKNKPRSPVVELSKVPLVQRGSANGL
GRK2 CP1 = confirmation of human GRK2 inhibitors displacing RNA aptamer; 4% of 2,000 active; bead-bound GRK2, FAM-aptamer displacement, flow cytometry; AID 504451; aptamer displacement, % at 10 µM; shares compounds with GRK2 inh;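 active = aptamer displacement above 40%, near three times the noise of non-fluorescent compounds, on plates passing quality checks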;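 note: negative values mostly reflect intrinsic compound fluorescence rather than true enhancement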
Aptamer quench 1 = counter-screen for GRK2 aptamer inhibitors: fluorescent aptamer quenchers; shares compounds with GRK2 inh; Fluorescent RNA aptamer beads, quenching, flow cytometry; hits give high values; fluorescence change (kMESF span), kMESF (concentration not given with the values); 110 tested, under 10 active;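 active = compounds whose bead fluorescence drops by more than 37 kMESF across the dose range, marking them as dye quenchers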
FAM quench CP1 = counter-screen for GRK2 aptamer inhibitors: fluorescent aptamer quenchers; fluorescence response (% of DMSO), % at 10 µM; Carboxyfluorescein RNA aptamer on beads, flow cytometry quenching; hits give low values; 2,000 tested, under 10 active; AID 504580; shares compounds with GRK2 inh;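 active = compounds that quench the bead-bound fluorescent RNA probe, cutting fluorescence to under half of the solvent control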;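 note: counterscreen run without GRK2 so only probe quenching by compound is measured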
GRK2 confirm 2 = human GRK2 inhibition confirmation, cherry pick 2 | shares compounds with GRK2 inh | AID 504782 | bead-bound GRK2, FAM-aptamer displacement, flow cytometry | 360 tested, under 10 active | inhibition of aptamer binding, % at 10 µM;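 active = inhibition of aptamer binding above 40%, about triple the noise seen with nonglowing compounds, on plates passing quality control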;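 note: negative values mostly come from compounds that fluoresce themselves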
FAM quench CP2 = aptamer fluorescence quenching in GRK2 counter-screen; shares compounds with GRK2 inh; carboxyfluorescein RNA aptamer beads, flow cytometry quenching; hits give low values; fluorescence response vs DMSO, % at 10 µM; 360 tested, under 10 active;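 active = response vs DMSO under 50%, meaning signal dropped by over half, treated as fluorescence quencher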;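 note: labelled aptamer on streptavidin beads without GRK2 as a quench counter-screen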
Each line names hits and unclear results; the compound was inactive in the other large screens (follow-up assays come after a bar, where shown). A selection: hits, their analogues and other compounds. The true share with any hit is near 1.9%.

Cc1ccccc1C(=O)N1CCC(C(=O)N(C)CC(=O)Nc2cccc(F)c2)CC1	GRK2 inh 51.0 | GRK2 confirm 2 inactive | FAM quench CP2 inactive
CCOc1ccc(NC(=O)C2CCCN2S(=O)(=O)c2ccc3c(c2)C(C)(C)C(=O)N3C)cc1 (stereo not drawn)	GRK2 inh 48.0 | GRK2 CP1 inactive | FAM quench CP1 inactive
C=CCn1cccc(C(=O)Nc2ccc(OC)c(OC)c2)c1=O	GRK2 inh 48 | GRK2 CP1 inactive | FAM quench CP1 inactive
CC12CCC(O)CC1=CCC1C2CCC2(C)c3[nH]ncc3CC12 (stereo not drawn)	none (no result: GRK2 inh)
O=C(O)C1C2C=CC(CC2)C1C(=O)O (stereo not drawn)	GRK2 inh 60 | GRK2 CP1 52 | Aptamer quench 1 inactive | FAM quench CP1 inactive
Cc1ccc(NC(=O)CN(C)c2ccc(S(=O)(=O)N3CCCC3)cn2)cc1	GRK2 inh 67.0 | GRK2 CP1 inactive | FAM quench CP1 inactive
COc1ccc(C(=O)N/C(=C\c2cccs2)C(=O)N2CCN(C)CC2)cc1OC	none
CC1Nc2nc(N(C)C)[nH]c(=O)c2NC1C (stereo not drawn)	none | GRK2 CP1 inactive | FAM quench CP1 inactive
CCOC(=O)c1sc2nc(C)nc(N3CCCCC3C)c2c1C (stereo not drawn)	none
COc1cc2c(cc1NC(=O)c1cccc([N+](=O)[O-])c1)oc1ccccc12	GRK2 inh 92.0 | GRK2 CP1 inactive | FAM quench CP1 inactive
Cn1c(=O)n(CCc2ccccc2)c2ccccc21	GRK2 inh 51.0 | GRK2 CP1 inactive | FAM quench CP1 inactive
OCCc1ccc(NCCc2cccs2)cc1	none (no result: SR-BI DiI-HDL act, SR-BI HDL uptake, GRK2 inh)
COc1cc(C)c2c(c1C=O)Oc1c(c(C)c(O)c3c1C(O)OC3=O)OC2=O (stereo not drawn)	GRK2 inh 66 | GRK2 CP1 inactive | FAM quench CP1 inactive
CC(=Nc1ccccc1)C1=C(O)CCCC1=O	none | GRK2 CP1 inactive | FAM quench CP1 inactive
O=C(NCc1ccncc1)c1cccc(Cn2cc(Br)cn2)c1	none | GRK2 CP1 inactive | FAM quench CP1 inactive
CCN1C(=O)[C@H]2[C@@H](c3ccc(OC)cc3)N[C@]3(CCCN(Cc4ccc(Br)cc4)C3=O)[C@H]2C1=O	none (no result: SR-BI DiI-HDL act, SR-BI HDL uptake, GRK2 inh)
Cc1ccc(C(=O)NC2CC2)cc1S(=O)(=O)N1CCOCC1	none
CC(C)(C)OC(=O)NCc1ccc(CNC(=O)c2nc[nH]c2C(=O)N2CCN(c3ccccc3)CC2)cc1	none
COc1ccc(N=Nc2ccc(O)c3ncccc23)cc1	none
O=C(O)[C@H](Cc1ccccc1)NC(=O)N1CCN(c2ccc(F)cc2)CC1	GRK2 inh 93 | GRK2 CP1 inactive | FAM quench CP1 inactive
COc1ccccc1N1CCN(C(=O)CN(C2CCCCC2)S(C)(=O)=O)CC1	GRK2 inh 47.0 | GRK2 CP1 inactive | FAM quench CP1 inactive
COc1cc(C(N)=O)cc(Br)c1OCc1ccccc1	GRK2 inh 100.0 | GRK2 confirm 2 inactive | FAM quench CP2 inactive
C#CCOCCOCCOCCNc1nc(N2CCOCC2)nc(N2CCN(C(=O)CCCCCCCCCCNC(=O)[C@H](CO)n3cc(CCCSC)nn3)CC2)n1	GRK2 inh 50 | GRK2 CP1 inactive | FAM quench CP1 inactive
O=C(NC1=NCCS1)C1CCN(S(=O)(=O)c2cc([N+](=O)[O-])ccc2Cl)CC1	none | GRK2 CP1 inactive | FAM quench CP1 inactive
O=C(N/N=C/c1ccc(F)cc1)c1cc(-c2ccccn2)nc2ccccc12	none (no result: GRK2 inh)
O=S(=O)(c1ccccc1OC(F)(F)F)N1CCN(c2ccnc3cc(Cl)ccc23)CC1	GRK2 inh 77 | GRK2 confirm 2 inactive | FAM quench CP2 inactive
CC(=O)NS(=O)(=O)c1cccnc1Nc1ccc(Cl)c(Cl)c1	GRK2 inh 83 | GRK2 CP1 inactive | FAM quench CP1 inactive
Cc1cccc(NC(=O)C(C)Sc2ncnc3sccc23)c1 (stereo not drawn)	none (no result: SR-BI DiI-HDL act, SR-BI HDL uptake, GRK2 inh)
Cc1ccc(C(=O)Nc2ccc(N3CCN(C)CC3)cc2)c(Cl)c1	GRK2 inh 49 | GRK2 CP1 inactive | FAM quench CP1 inactive
COc1ccc(Cl)cc1CC=NNC(=O)c1cccc(C)c1O	none (no result: GRK2 inh)
CCOC(=O)Cn1c(=NC(=O)C(C)(C)C)sc2cc([N+](=O)[O-])ccc21	GRK2 inh 52.0 | GRK2 confirm 2 inactive | FAM quench CP2 inactive
O=C(COC(=O)Cc1c[nH]c2ccccc12)Nc1ccc(Cl)cc1	none (no result: SR-BI DiI-HDL act, SR-BI HDL uptake, GRK2 inh)
CC(C)(C)c1cc(NC(=O)C2(C)CCN2C(=O)c2ccccc2CCc2ccccc2)no1 (stereo not drawn)	none (no result: SR-BI DiI-HDL act, SR-BI HDL uptake, GRK2 inh)
Cc1nn(Cc2c(F)c(F)c(F)c(F)c2F)c(C)c1NC(=O)c1ccc(COc2ccccc2Cl)o1	none | GRK2 CP1 inactive | FAM quench CP1 inactive
COc1ccccc1NC(=O)N1CCC(c2nc3cc(C)c(C)cc3[nH]2)CC1	none | GRK2 CP1 inactive | FAM quench CP1 inactive
CCOc1ccc(NC(=O)C2CC(=O)OC2c2ccccc2)cc1 (stereo not drawn)	GRK2 inh 82 | GRK2 CP1 inactive | FAM quench CP1 inactive
O=C(Nc1ccccc1N1CCOCC1)c1cc(=O)[nH]c2ccccc12	GRK2 inh 82 | GRK2 CP1 inactive | FAM quench CP1 inactive
NCCN1CCN(CC(=O)N2c3ccccc3C(=O)Nc3cccnc32)CC1	none
O=[N+]([O-])c1ccc2nc(SCc3cn4ccccc4n3)[nH]c2c1	none
CC(Sc1nc2ncc(Cl)cc2[nH]1)C(=O)Nc1ccccc1[N+](=O)[O-] (stereo not drawn)	none (no result: SR-BI DiI-HDL act, SR-BI HDL uptake, GRK2 inh)
CCN(CCCNC(=O)Cn1ncc2c([nH]c3ccc(C)cc32)c1=O)c1cccc(C)c1	none | GRK2 CP1 inactive | FAM quench CP1 inactive
COC(=O)c1ccc(NC(=O)C2CC(=O)OC2c2ccccc2)cc1 (stereo not drawn)	none
O=C(COc1ccc(Br)cc1)N1CCc2ccccc2C1	none
